Assay results from ChEMBL document CHEMBL1126169, “8-Polycycloalkyl-1,3-dipropylxanthines as potent and selective antagonists for A1-adenosine receptors” (J Med Chem, 1992).

Assays:
[1] = target: T1, Adenosine receptor A1 (Cavia porcellus, UniProt P47745); assay: Inhibition of N6-[3H]cyclohexyladenosine binding to guinea pig forebrain membrane Adenosine A1 receptor
T1 sequence (P47745 whole entry): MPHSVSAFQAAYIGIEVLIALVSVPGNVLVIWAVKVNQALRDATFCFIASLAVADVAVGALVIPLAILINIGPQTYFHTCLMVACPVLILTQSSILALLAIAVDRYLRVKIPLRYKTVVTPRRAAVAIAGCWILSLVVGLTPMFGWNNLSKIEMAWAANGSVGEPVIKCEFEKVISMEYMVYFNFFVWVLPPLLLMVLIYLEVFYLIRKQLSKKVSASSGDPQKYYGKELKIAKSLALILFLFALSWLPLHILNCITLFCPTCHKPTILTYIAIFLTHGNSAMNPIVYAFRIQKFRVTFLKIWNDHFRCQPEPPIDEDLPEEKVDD

[2] = target: T2, Adenosine A2 receptor (Rattus norvegicus, UniProt P29276+P30543); assay: Binding affinity against adenosine A2 receptor using N-[3H]-ethyladenosin-5''-uronamide as radioligand in rat striatal membranes.; assay type: cell membranes
[3] = target: T1, Adenosine receptor A1; assay: Binding affinity against adenosine A1 receptor using N6-[3H]cyclohexyladenosine as radioligand in guinea pig forebrain membranes; assay type: cell membranes, Brain membranes
[4] = target: Adenosine receptor A1 (Rattus norvegicus) (UniProt P25099); assay: Binding affinity against adenosine A1 receptor using N6-[3H]cyclohexyladenosine as radioligand in rat brain membranes
[5] = target: T1, Adenosine receptor A1; assay: Binding affinity against Adenosine A1 receptor using N6-[3H]cyclohexyladenosine in guinea pig forebrain membranes; assay type: cell membranes, Brain membranes
Method in brief: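 Guinea pig forebrain membranes in 50 mM Tris-HCl pH 7.7, pretreated with adenosine deaminase (2.0 units/mL, 30 min, 37 °C), 10 mg tissue per tube. Incubated with 1.1 nM [3H]cyclohexyladenosine, final DMSO <0.9%, for 90 min at 25 °C, then GF/C filtration and scintillation counting. Nonspecific binding defined with 10 µM R-PIA.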

[6] = target: T2, Adenosine A2 receptor; assay: Binding affinity against Adenosine A2 receptor using N-[3H]-ethyladenosin-5''-uronamide in rat striatal membranes; assay type: cell membranes, Striatum, Membrane
[7] = target: T3, Adenosine receptor A1 (Rattus norvegicus, UniProt P25099); assay: Binding affinity against Adenosine A1 receptor using N6-[3H]cyclohexyladenosine in rat brain membranes; assay type: cell membranes
T3 sequence (P25099 whole entry): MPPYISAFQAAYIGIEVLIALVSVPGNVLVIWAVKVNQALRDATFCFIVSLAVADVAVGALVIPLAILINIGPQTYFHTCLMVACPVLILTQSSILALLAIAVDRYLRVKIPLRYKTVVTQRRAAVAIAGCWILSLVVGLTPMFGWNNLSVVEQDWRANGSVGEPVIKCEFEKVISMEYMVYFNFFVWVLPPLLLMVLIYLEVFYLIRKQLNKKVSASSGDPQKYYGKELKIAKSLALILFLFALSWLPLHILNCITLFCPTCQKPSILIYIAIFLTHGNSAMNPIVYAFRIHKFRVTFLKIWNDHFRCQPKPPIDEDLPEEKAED
Method in brief: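 Rat forebrain membranes were prepared like the guinea pig tissue. Tissue was homogenized in ice-cold 50 mM Tris-HCl pH 7.7, centrifuged at 50000g and washed. It was treated with ADA (2.0 units/mL) for 30 min at 37 °C, then used at 10 mg tissue/mL. Duplicate curves used five or more concentrations; IC50 from logit-log plots was converted to Ki by Cheng-Prusoff.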

[8] = target: T1, Adenosine receptor A1; assay: Binding affinity against Adenosine A1 receptor using N6-[3H]cyclohexyladenosine in guinea pig membranes; assay type: cell membranes
[9] = Inhibitory activity against adenylate cyclase using (R)-N6-(2-[3H]-phenyl-1-methylethyladenosine as radioligand in rat adipocytes; assay type: cell-based
[10] = Binding affinity against adenylate cyclase using N-[3H]-ethyl adenosine-5-uronamide as radioligand in human platelet membranes; assay type: cell membranes

SMILES	Ki [2] [nM]	Ki [3] [nM]	other results
OC[C@H]1OC(n2cnc3c(NC(C4CC4)C4CC4)ncnc32)[C@H](O)[C@@H]1O (some centres not stated)	–	–	Ki [1]: 0.75 nM
CC(C)(C)Nc1ncnc2c1ncn2C1O[C@H](CO)[C@@H](O)[C@H]1O (some centres not stated)	–	20	–
CCC(CC)Nc1ncnc2c1ncn2C1O[C@H](CO)[C@@H](O)[C@H]1O (some centres not stated)	–	–	Ki [4]: 0.75 nM
CC(C)Cn1c(=O)n(C)c(=O)c2[nH]c(C34CC5CC(CC3C5)C4)nc21	–	–	Ki [1]: 15 nM
CCCn1c(=O)c2nc(C3CC4CCC3C4)[nH]c2n(CCC)c1=O (configuration not stated)	–	–	Ki [1]: 4.4 nM
CC[C@H](C)Nc1ncnc2c1ncn2C1O[C@H](CO)[C@@H](O)[C@H]1O (single isomer, unassigned)	–	–	Ki [1]: 0.8 nM
CC(C)(C)CNc1ncnc2c1ncn2C1O[C@H](CO)[C@@H](O)[C@H]1O (some centres not stated)	–	17	–
CCC(C)(C)Nc1ncnc2c1ncn2C1O[C@H](CO)[C@@H](O)[C@H]1O (some centres not stated)	–	–	Ki [1]: 16 nM
CC[C@@H](C)Nc1ncnc2c1ncn2[C@@H]1O[C@H](CO)[C@@H](O)[C@H]1O	–	–	Ki [1]: 1.3 nM
Cn1c(=O)c2c(ncn2C)n(C)c1=O [CAFFEINE]	–	100000	–
CCCn1c(=O)c2nc(CC34C[C@H]5C[C@@H](C3)C[C@@H](C4)C5)[nH]c2n(CCC)c1=O	> 100000	880	–
CCCn1c(=O)c2nc(-c3cc(S(=O)(=O)[O-])co3)[nH]c2n(CCC)c1=O.[K+]	–	–	Ki [5]: > 10000 nM; Ki [6]: > 10000 nM
OC[C@H]1OC(n2cnc3c(NCC4CC4)ncnc32)[C@H](O)[C@@H]1O (some centres not stated)	–	–	Ki [4]: 0.75 nM
CCCn1c(=O)c2[nH]c(C[C@H]3CC4CCC3C4)nc2n(CCC)c1=O (some centres not stated)	–	80	–
Cn1c(=O)c2[nH]c(C34CC5CC(CC3C5)C4)nc2n(C)c1=O	–	41	–
CC(C)Nc1ncnc2c1ncn2[C@@H]1O[C@H](CO)[C@@H](O)[C@H]1O	–	1.9	–
OC[C@H]1O[C@@H](n2cnc3c(NC4CC5CCC4C5)ncnc32)[C@H](O)[C@@H]1O (some centres not stated)	–	–	Ki [1]: 0.7 nM; Ki [7]: 0.91 nM
CCCC(CCC)Nc1ncnc2c1ncn2C1O[C@H](CO)[C@@H](O)[C@H]1O (some centres not stated)	–	3.3	–
CCCn1c(=O)c2[nH]c(C34C[C@H]5C[C@@H](C3)C[C@@H](C4)C5)nc2n(CCC)c1=O	–	13	–
CCCn1c(=O)c2nc[nH]c2n(CCC)c1=O	–	–	Ki [8]: 1000 nM; Ki [1]: 1400 nM; Kb [9]: 940 nM
CC1(Nc2ncnc3c2ncn3C2O[C@H](CO)[C@@H](O)[C@H]2O)CCCCC1 (some centres not stated)	–	–	Ki [4]: 70 nM
CCCCn1c(=O)c2nc(C34CC5CC(CC3C5)C4)[nH]c2n(CCCC)c1=O	–	10	–
CCCn1c(=O)c2nc(-c3cnns3)[nH]c2n(CCC)c1=O	–	–	Ki [5]: 4400 nM; Ki [6]: > 10000 nM
CCCn1c(=O)[nH]c(=O)c2[nH]c(C34CC5CC(CC3C5)C4)nc21	–	–	Ki [1]: 370 nM; Ki [6]: > 100000 nM
OC[C@H]1OC(n2cnc3c(NC45C[C@H]6C[C@@H](C4)C[C@@H](C5)C6)ncnc32)[C@H](O)[C@@H]1O (some centres not stated)	–	73	–
CCCn1c(=O)c2nc(C3c4ccccc4-c4ccccc43)[nH]c2n(CCC)c1=O	–	–	Ki [5]: 2900 nM; Ki [6]: > 100000 nM
Cn1c(=O)c2[nH]cnc2n(C)c1=O	–	–	Kb [9]: 4800 nM; Kb [10]: 5700 nM

Further lines, with some results ahead:

Ki [2] [nM]	Ki [3] [nM]	SMILES	other results
480	4.3	CCCn1c(=O)c2nc([C@@H]3CC4C=CC3C4)[nH]c2n(CCC)c1=O (some centres not stated)	–
2300	410	CCCn1c(=O)c2nc(-c3csc(C)n3)[nH]c2n(CCC)c1=O	–
210	3.4	CCCn1c(=O)c2nc([C@H]3CC4C=CC3C4)[nH]c2n(CCC)c1=O (some centres not stated)	–
1200	120	CCCn1c(=O)c2nc(CC3CC3)[nH]c2n(CCC)c1=O	–
21000	240	CCCn1c(=O)c2nc(C(C)(O)CC)[nH]c2n(CCC)c1=O (configuration not stated)	–
6000	49	CCCn1c(=O)c2nc(CC(C)(C)C)[nH]c2n(CCC)c1=O	–
2200	25	CCCn1c(=O)c2nc(C(C)(C)CCC)[nH]c2n(CCC)c1=O	–
440	3.8	CCCn1c(=O)c2nc([C@@H]3CC4CCC3C4)[nH]c2n(CCC)c1=O (some centres not stated)	–
530	560	CCCn1c(=O)c2nc(-c3ccco3)[nH]c2n(CCC)c1=O	–
330	3.5	CCCn1c(=O)c2nc(C3CCC4CCCC43)[nH]c2n(CCC)c1=O (configuration not stated)	Ki [1]: 5.6 nM; Ki [6]: 560 nM
> 100000	–	CCCn1c(=O)c2nc(C3C(C)(C)CCC3(C)C)[nH]c2n(CCC)c1=O	–
6000	140	CCCn1c(=O)c2nc(-c3cccn3C)[nH]c2n(CCC)c1=O	–
2300	31	CCCn1c(=O)c2nc(C(C)(C)C)[nH]c2n(CCC)c1=O	–
1200	11	CCCn1c(=O)c2nc(C3(C)CCCCC3)[nH]c2n(CCC)c1=O	–
12000	170	CCCn1c(=O)c2nc(C(O)(CC)CC)[nH]c2n(CCC)c1=O	–
1700	220	CCCn1c(=O)c2nc(C3Cc4ccccc4C3)[nH]c2n(CCC)c1=O	–
1900	210	CCCn1c(=O)c2nc(-c3cccs3)[nH]c2n(CCC)c1=O	–
1200	> 10000	CCCn1c(=O)c2nc(-c3cc4ccccc4o3)[nH]c2n(CCC)c1=O	–
1000	23	CCCn1c(=O)c2nc(C(C)(C)CC)[nH]c2n(CCC)c1=O	–
> 100000	> 10000	CCCn1c(=O)c2nc(-c3nn[nH]n3)[nH]c2n(CCC)c1=O	–
> 10000	–	CCCn1c(=O)c2nc(-c3cnsn3)[nH]c2n(CCC)c1=O	–
> 100000	> 100000	CCCn1c(=O)c2nc(-c3cc4ccccc4n3C)[nH]c2n(CCC)c1=O	–
> 100000	> 100000	CCCn1c(=O)c2nc(-c3cc4ccccc4s3)[nH]c2n(CCC)c1=O	–
